From ChEMBL document CHEMBL4513216, “Probing the Open Global Health Chemical Diversity Library for Multistage-Active Starting Points for Next-Generation Antimalarials” (ACS Infect Dis, 2020) come the findings set out here.

The data set in a line: Toxicity liver stage against HepG2, at 10uM. Format: cell-based. The arrangement: test concentration 10 uM, cell line HepG2-A16-CD81EGFP. Particulars: human, HepG2-A16-CD81EGFP cells; read-out: INHIBITION
An outline of the steps:
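Uninfected HepG2-A16-CD81EGFP cells, 3 × 10^3 per well, 1536-well, plated on prespotted compound at 10 μM final, parasite-free screening media added to match infected plates; puromycin 10 μM positive, DMSO 0.5% negative; run in parallel with 48 h PbLuc assay at 37 °C, 5% CO2; viability by CellTiter-Glo luminescence, normalized to controls.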
Consider `COc1ccccc1COCC(O)CN(C)Cc1cccc(Cl)c1` (stereo unspecified), for which the cytotoxicity at 10 µM was -1.28%.

Turning to `CC(=O)N1CCC(N2CCOC[C@H]2c2nc(C(C)(C)C)c[nH]2)CC1`, the cytotoxicity at 10 µM was 6.51%.

`CCOCc1nc(N2CCOCC2)sc1C(=O)NCCCc1ccco1`: the cytotoxicity at 10 µM is -87.3%.

As to `Cc1ccn(CCC(=O)NC(C)Cc2ccco2)n1` (stereo unspecified), the cytotoxicity at 10 µM is -4.1%.

Consider `O=C1c2cccnc2OC(CN2CCOCC2)CN1CC1CC1` (stereo unspecified), for which the cytotoxicity at 10 µM is -6.17%.

Consider `COc1ccc2c(ccn2CCC(=O)NCCCC(=O)O)c1`, for which the cytotoxicity at 10 µM worked out at 5.7%.

As to `COC(=O)[C@@H](NC(=O)c1snnc1-c1ccc(OC)cc1)C(C)C`, the cytotoxicity at 10 µM was 4.96%.

Regarding `O=C(c1cnn2c1OCCC2)N1CCN(C(=O)C2CCCO2)CC1` (stereo unspecified), the cytotoxicity at 10 µM is -6.19%.

With `O=C([C@H]1COC[C@H]2CN(CC3CCC3)C[C@H]21)N1CCOCC1`, the cytotoxicity at 10 µM was determined as 17.3%.

Consider `Cc1cc(CN2C[C@@H]3COC[C@]3(c3nnc(C)o3)C2)no1`, for which the cytotoxicity at 10 µM is -2.11%.

On to `Cn1nc(CNC(=O)c2nc3ccccc3s2)c2c1CCOC2`, for which the cytotoxicity at 10 µM was -3.16%.

Take `Cc1ncsc1CN1C[C@@H](OCC2CC2)[C@H]2OCCC[C@H]21`: the cytotoxicity at 10 µM is -9.76%.

As to `CCNC(=O)c1nc2c(s1)CCCN2S(C)(=O)=O`, the cytotoxicity at 10 µM was -12.6%.

For the molecule `CCn1nc(C)c2nnn(CC(=O)Nc3cccc(Cl)c3)c(=O)c21`, the cytotoxicity at 10 µM is 4.47%.

For the molecule `CC(C)(C)C(=O)NCCc1cc2nc(-c3ccncc3)ccn2n1`, the cytotoxicity at 10 µM came out at 6.66%.

For `COc1ccc2c(c1)CC(C1CCOCC1)N(C(=O)c1cnccn1)C2` (stereo unspecified), the cytotoxicity at 10 µM was found to be 5.21%.

On to `CC(=O)N1CCCC(C(=O)c2cnn(-c3ccc(F)cc3)c2N)C1` (stereo unspecified), for which the cytotoxicity at 10 µM was determined as 5.82%.

On to `CC(O)c1cn(Cc2ccc(Cl)cc2)nn1` (stereo unspecified), for which the cytotoxicity at 10 µM is 8.75%.

On to `O=S(=O)(c1ccc(F)cc1Cl)N1CCCC1c1ccncc1` (stereo unspecified), for which the cytotoxicity at 10 µM is -7.95%.

Regarding `CCOc1c(F)cccc1C(=O)N(C)CCc1ccccn1`, the cytotoxicity at 10 µM is 18.6%.

As for `O=C(C(c1ccccc1)S(=O)(=O)c1ccccn1)N1CCCCC1` (stereo unspecified), the cytotoxicity at 10 µM is 5.7%.

For the molecule `CCOc1ccc(CN(C)C(=O)c2nc(N3CCCC3)ncc2Cl)cc1`, the cytotoxicity at 10 µM was -33%.

Regarding `CC(C)c1ncc(C(=O)N(C)c2ccc(Br)cn2)s1`, the cytotoxicity at 10 µM turned out to be 9.12%.

Regarding `CCC(CC)C(=O)NCc1c(C)nn(C)c1N1CCCN(C)CC1`, the cytotoxicity at 10 µM stood at 0.295%.

On to `CCOC(=O)C1CCCN(Cc2cc(C#N)n(C)c2C)C1` (stereo unspecified), for which the cytotoxicity at 10 µM was found to be 0.0308%.

For `O=C(COC1CCCC1)N1CCCC1c1noc(C2CC2)n1` (stereo unspecified), the cytotoxicity at 10 µM was determined as 11%.

`Cc1ccc(CN(C(=O)NCc2nnc3n2CCCCC3)C2CC2)o1`: the cytotoxicity at 10 µM was 9.35%.

For `Cc1ccc(NCCNC(=O)c2cc(CC(C)C)n[nH]2)nn1`, the cytotoxicity at 10 µM amounted to 0.37%.

For `Cc1cc(NCCNS(=O)(=O)c2cccc(Cl)c2)nc(C)n1`, the cytotoxicity at 10 µM was 2.9%.

In the case of `O=C(c1[nH]nc(C2CC2)c1Cl)N1CCN(C2CC2)C(=O)C1`, the cytotoxicity at 10 µM was -4.81%.

`Cc1cc(C(=O)N2CCCC(N3CCCCCC3)C2)nn1C(C)(C)C` (stereo unspecified): the cytotoxicity at 10 µM is -4.4%.

On to `Cc1ccc2cc(C(=O)N3CCN(C(=O)c4ccoc4)CC3)[nH]c2c1`, for which the cytotoxicity at 10 µM is -43.6%.

Regarding `Cn1cc(NC(=O)NC2CCCN(c3ccccc3Cl)C2=O)cn1` (stereo unspecified), the cytotoxicity at 10 µM is -41.8%.

`CCc1nnsc1C(=O)N(C)Cc1ccc(C)o1`: the cytotoxicity at 10 µM is -46.5%.

For the molecule `CC1COCCN1C(=O)NCCCn1ccnc1` (stereo unspecified), the cytotoxicity at 10 µM is -44.9%.

Take `COc1cccc(N2CCN(CCC(=O)NC3CCCC3)CC2)c1`: the cytotoxicity at 10 µM is -5.93%.

`Cn1ccnc1CN1CCC2(CC1)CC(N1CCCC1)c1ccccc12` (stereo unspecified): the cytotoxicity at 10 µM worked out at 7.24%.

For `Cn1cc(-c2cnc(-c3ccnn3C)nc2)cc1C(=O)NC1CC1`, the cytotoxicity at 10 µM is 3.77%.

Regarding `C[C@H](O)CNc1cc(-c2cn[nH]c2)ncn1`, the cytotoxicity at 10 µM was -15.6%.

As to `CCc1ncc(C(=O)N2C[C@@H](C)O[C@@H](C)C2)cn1`, the cytotoxicity at 10 µM was -4.34%.

For `COc1ccc(C(C(=O)O)N(C)CCN2CCCC2)cc1F` (stereo unspecified), the cytotoxicity at 10 µM was determined as 1.38%.

On to `O=C(CN1CCOC1=O)N1CCC2(CCc3ccccc32)CC1`, for which the cytotoxicity at 10 µM is -15.8%.

Turning to `Cn1c(=O)oc2ccc(NC(=O)N3CCSCC3)cc21`, the cytotoxicity at 10 µM stood at 2.58%.

As for `Cc1cc(NCCSc2nccn2C)n2nc(C)c(C)c2n1`, the cytotoxicity at 10 µM was determined as 9.75%.

Regarding `Nc1ncc(CN2C[C@H](C3CC3)[C@@H](N)C2)cn1`, the cytotoxicity at 10 µM is -44.6%.

With `Cc1nc(C)n(CC(C)C(=O)N2CCCN(C3CCCC3)CC2)n1` (stereo unspecified), the cytotoxicity at 10 µM is -0.103%.

For the molecule `CCc1cc(NCCCOC2CCCC2)ncn1`, the cytotoxicity at 10 µM is -1.41%.

For the molecule `CCNC(=O)[C@@H]1C[C@H](NC(=O)Cc2ccsc2)CN1Cc1ccc(C)o1`, the cytotoxicity at 10 µM is -11.8%.

Regarding `CN(CCO)Cc1nnc(C2CCN(C3CCCCC3)CC2)n1C`, the cytotoxicity at 10 µM is 20.7%.

Turning to `CNC(=O)c1ccc(C(=O)N2CCCCC2Cn2cc(C)cn2)cn1` (stereo unspecified), the cytotoxicity at 10 µM was -3.54%.

As for `O=C(CCNC(=O)c1ccoc1)Nc1cc(F)ccc1F`, the cytotoxicity at 10 µM was -12.8%.

`O=C(CCNC(=O)C1CCCC1)NCc1cccnc1-n1cncn1`: the cytotoxicity at 10 µM is -3.39%.

For `O=C(NCCOc1ccc2c(c1)OCO2)C1CC(=O)N(CC2CC2)C1` (stereo unspecified), the cytotoxicity at 10 µM was -6.63%.

Regarding `CC(NC(=O)NCC1(c2ccccc2)CCC1)c1nncn1C` (stereo unspecified), the cytotoxicity at 10 µM is -10.4%.

For the molecule `NC(=O)C1CN(C(=O)Nc2ccccc2SC(F)(F)F)CCO1` (stereo unspecified), the cytotoxicity at 10 µM is -8.3%.

Regarding `CC(C)c1nc(CC(=O)N2CCCC(n3cncn3)C2)cs1` (stereo unspecified), the cytotoxicity at 10 µM was -8.24%.

As to `Cc1ccc(C(=O)N2CCN(CC(O)c3ccc(F)cc3)CC2)s1` (stereo unspecified), the cytotoxicity at 10 µM is -8.93%.

In the case of `CNS(=O)(=O)CCCN1CCCC1c1cc(C)on1` (stereo unspecified), the cytotoxicity at 10 µM is -6.31%.

Take `Cc1cnn(CC2CCCN2C(=O)Cc2n[nH]c3ccccc23)c1` (stereo unspecified): the cytotoxicity at 10 µM was -9.16%.

For `Cc1cnn(CC2CCCN2CC(=O)Nc2cc(C(C)(C)C)no2)c1` (stereo unspecified), the cytotoxicity at 10 µM is -7.76%.

For the molecule `CCc1ccsc1C(=O)N1CCN(CC(O)CC)CC1` (stereo unspecified), the cytotoxicity at 10 µM is -4.25%.

Turning to `COc1ccc(CN2CCc3ncnc(C4CCOC4)c3CC2)cc1` (stereo unspecified), the cytotoxicity at 10 µM is -9.25%.

Turning to `O=S(=O)(C1CC1)N1CCC2(CCCN(Cc3ccccn3)C2)C1` (stereo unspecified), the cytotoxicity at 10 µM was -0.336%.

Consider `COc1ccc(S(=O)(=O)NCC(N)c2ccccc2)c(C)c1` (stereo unspecified), for which the cytotoxicity at 10 µM came to 0.0381%.

Regarding `CC(C)N(C)[C@@H]1CCN(Cc2nccs2)[C@H]1Cc1ccncc1`, the cytotoxicity at 10 µM is -2.75%.

With `FC(F)Oc1ccc(CNCc2cc(Cl)c3c(c2)OCO3)cc1`, the cytotoxicity at 10 µM was determined as 2.63%.

On to `CN1CCc2c(c(COc3cncnc3)nn2CC2CC2)C1`, for which the cytotoxicity at 10 µM worked out at 8.61%.

For the molecule `CNC(=O)[C@@H]1C[C@H]2CN(c3ncccn3)C[C@H]2N1C(C)C`, the cytotoxicity at 10 µM stood at 9.72%.

Regarding `c1coc(CN2C[C@@H]3CCCO[C@@H]3[C@H](N3CCCC3)C2)c1`, the cytotoxicity at 10 µM was -2.02%.

Consider `CCOCC1CN(C(=O)COc2ccccc2C)Cc2ncn(C)c21` (stereo unspecified), for which the cytotoxicity at 10 µM amounted to 0.78%.

Regarding `CN(C)[C@@H]1CN(C(=O)Cc2cccs2)[C@@H]2CCCO[C@H]12`, the cytotoxicity at 10 µM was determined as 5.93%.
